Measured values reported in ChEMBL document CHEMBL4049456, “Identification of 4-(Aminomethyl)-6-(trifluoromethyl)-2-(phenoxy)pyridine Derivatives as Potent, Selective, and Orally Efficacious Inhibitors of the Copper-Dependent Amine Oxidase, Lysyl Oxidase-Like 2 (LOXL2)” (J Med Chem, 2017).

Key:
[1] = molecular target: T1, Lysyl oxidase homolog 2 (Homo sapiens) (UniProt Q9Y4K0); test: Irreversible inhibition of human LOXL2 assessed as reduction of H2O2 production from oxidative deamination of DAP at 1000 times IC50 preincubated for 2 hrs followed by compound washout and subsequent incubation for 2 hrs prior to substrate addition measured every 2 mins for 40 mins by amplex red reagent-based fluorescence assay relative to control
T1 sequence (whole entry): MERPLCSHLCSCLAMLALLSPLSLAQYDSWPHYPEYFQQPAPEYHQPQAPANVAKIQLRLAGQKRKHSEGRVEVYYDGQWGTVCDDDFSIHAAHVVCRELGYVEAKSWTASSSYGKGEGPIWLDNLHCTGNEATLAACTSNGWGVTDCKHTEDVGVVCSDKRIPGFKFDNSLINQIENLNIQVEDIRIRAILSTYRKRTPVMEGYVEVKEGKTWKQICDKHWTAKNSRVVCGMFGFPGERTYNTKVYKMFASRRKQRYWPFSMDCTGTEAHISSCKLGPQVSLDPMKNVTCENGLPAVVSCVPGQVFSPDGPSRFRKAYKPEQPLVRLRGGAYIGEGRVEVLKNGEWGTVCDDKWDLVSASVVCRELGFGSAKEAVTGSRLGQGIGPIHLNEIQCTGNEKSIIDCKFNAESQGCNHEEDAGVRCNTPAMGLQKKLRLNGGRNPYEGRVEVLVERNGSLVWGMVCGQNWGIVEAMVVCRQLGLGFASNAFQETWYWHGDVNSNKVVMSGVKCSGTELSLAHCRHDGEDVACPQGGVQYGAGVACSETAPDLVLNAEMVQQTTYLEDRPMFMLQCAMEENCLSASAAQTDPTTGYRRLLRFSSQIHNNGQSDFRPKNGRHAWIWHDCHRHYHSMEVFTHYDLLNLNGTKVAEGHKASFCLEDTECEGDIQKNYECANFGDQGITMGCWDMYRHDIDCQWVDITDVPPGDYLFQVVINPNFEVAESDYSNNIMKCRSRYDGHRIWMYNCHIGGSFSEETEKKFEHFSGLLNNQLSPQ
Outline: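 Wells were washed repeatedly with PBS and equilibrated for 2 h. Recovered activity was then compared with nonwashed controls.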

[2] = molecular target: T1, Lysyl oxidase homolog 2 (Homo sapiens); test: Irreversible inhibition of human LOXL2 assessed as catalytic activity preincubated for 2 hrs followed by substrate addition measured every 2 mins for 1 hr by amplex red reagent-based fluorescence assay relative to control; design: concentration or dose not given beside the values
Lysyl oxidase homolog 2 [3] = molecular target: T2, Lysyl oxidase homolog 2 (Homo sapiens, UniProt Q9Y4K0); test: Inhibition of human LOXL2 expressed in CHO cells assessed as reduction of H2O2 production from oxidative deamination of DAP preincubated for 2 hrs followed by substrate addition in presence of 0.1% BSA measured every 2 mins for 1 hr by amplex red reagent-based fluorescence assay; format: cell-based
T2 sequence (Q9Y4K0 whole entry): T1 sequence (whole entry)

Lysyl oxidase homolog 2 [4] = molecular target: T2, Lysyl oxidase homolog 2; test: Inhibition of human LOXL2 expressed in CHO cells assessed as reduction of H2O2 production from oxidative deamination of DAP preincubated for 2 hrs followed by substrate addition measured every 2 mins for 1 hr by amplex red reagent-based fluorescence assay; format: cell-based
Lysyl oxidase homolog 2 [5] = molecular target: T2, Lysyl oxidase homolog 2; test: Inhibition of recombinant human LOXL2 expressed in human whole blood assessed as reduction of H2O2 production from oxidative deamination of DAP preincubated for 2 hrs followed by substrate addition measured every 2 mins for 1 hr by amplex red reagent-based fluorescence assay
[6] = Cmax in C57BL/6 mouse lung at 30 mg/kg, po by LC-MS/MS analysis; format: ADME, organism-based; design: dose 30 mg/kg, route oral
Outline: (§1)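 Normal C57BL/6 mice, n = 3 per time point, received a single oral 30 mg/kg dose formulated in 0.5% methylcellulose.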

[7] = Cmax in C57BL/6 mouse plasma at 30 mg/kg, po by LC-MS/MS analysis; format: ADME, organism-based; design: dose 30 mg/kg, route oral; outline: as §1
[8] = Protein binding in human plasma; format: ADME, cell-free; settings: read-out: PPB (converted)

Row | SMILES | inhibition [1] | inhibition [2] | IC50 (Lysyl oxidase homolog 2 [3]) | IC50 (Lysyl oxidase homolog 2 [4]) | IC50 (Lysyl oxidase homolog 2 [5]) | Cmax [6] | Cmax [7] | fraction unbound [8]
1 | NCc1ccnc(Cl)c1 | 32% | 93% | – | – | – | – | – | –
2 | NCc1ccnc(OC2CCCCC2)c1 | – | – | 1.8 µM | 0.85 µM | 29 µM | – | – | –
3 | NCc1ccnc(Oc2cccc(C(=O)Nc3ccc(F)cc3)c2)c1 | – | – | 0.13 µM | 0.05 µM | 1.6 µM | – | – | –
4 | N=C(N)c1cccc(CNC(=O)c2cccc(Oc3cc(CN)ccn3)c2)c1 | – | – | 0.65 µM | 0.18 µM | 5.2 µM | – | – | –
5 | NCc1ccnc(Oc2cccc(C(=O)Nc3ccc(C(=O)O)cc3)c2)c1 | – | – | 0.3 µM | 0.081 µM | 1.4 µM | – | – | –
6 | Cl.NCc1cc(Oc2cccc(C(=O)N3CC[C@@H](O)C3)c2)nc(C(F)(F)F)c1 | 75% | 95% | 0.15 µM | 0.11 µM | 0.91 µM | 9.13 µM | 5.13 µM | –
7 | NCc1cc(O[C@@H]2CCCN(C(=O)Nc3ccccc3)C2)nc(C(F)(F)F)c1 | – | – | 0.62 µM | 0.57 µM | 40 µM | – | – | –
8 | NCc1ccnc(Oc2cccc(C(=O)Nc3ccccc3)c2)c1 | – | – | 0.13 µM | 0.056 µM | 1.3 µM | – | – | –
9 | NCc1cc(O[C@H]2CCCN(C(=O)Nc3ccccc3)C2)nc(C(F)(F)F)c1 | – | – | 0.16 µM | 0.13 µM | 2 µM | 30 µM | 1.9 µM | –
10 | Cl.Cl.NCc1cc(Oc2cccc(C(=O)N3CC[C@@H](N)C3)c2)nc(C(F)(F)F)c1 | – | – | 0.1 µM | 0.058 µM | 0.69 µM | 1.23 µM | 0.67 µM | –
11 | NCc1ccnc(Oc2cccc(C(=O)NCc3ccccc3)c2)c1 | – | – | 0.11 µM | 0.062 µM | 1.4 µM | – | – | –
12 | Cl.NCc1cc(Oc2cccc(C(=O)NCCS(N)(=O)=O)c2)nc(C(F)(F)F)c1 | 75% | 97% | 0.062 µM | 0.035 µM | 0.31 µM | 0.54 µM | 1.04 µM | –
13 | Cl.NCc1cc(Oc2cccc(C(=O)Nc3ccccc3)c2)nc(C(F)(F)F)c1 | 88% | 98% | 0.062 µM | 0.042 µM | 2.9 µM | 10.3 µM | 0.86 µM | 0.04
14 | NCc1cc(Oc2cccc(C(=O)NCc3cc4ccccc4s3)c2)nc(C(F)(F)F)c1 | – | – | 0.1 µM | 0.034 µM | 9.9 µM | – | – | –
15 | NCc1ccnc(Oc2cccc(C(=O)NCc3cc4ccccc4s3)c2)c1 | – | – | 0.11 µM | 0.079 µM | 1.7 µM | – | – | –
16 | NCc1cc(Oc2cccc(Oc3ccccc3)c2)nc(C(F)(F)F)c1 | – | – | 0.27 µM | 0.067 µM | 23 µM | – | – | –
17 | COc1ccc(NC(=O)c2cccc(Oc3cc(CN)ccn3)c2)cc1 | – | – | 0.16 µM | 0.053 µM | 1.8 µM | – | – | –
18 | CONC(=O)c1cccc(Oc2cc(CN)cc(C(F)(F)F)n2)c1.Cl | – | – | 0.14 µM | 0.096 µM | 0.84 µM | 8.78 µM | 0.63 µM | –
19 | NCc1ccnc(Oc2ccc(C(=O)Nc3ccccc3)cc2)c1 | – | – | 0.75 µM | 0.27 µM | 39 µM | – | – | –
20 | Cl.NCc1cc(Oc2cccc(C(=O)NC[C@@H](O)CO)c2)nc(C(F)(F)F)c1 | 77% | 96% | 0.088 µM | 0.077 µM | 0.55 µM | 1.92 µM | 2.77 µM | –
21 | COCCNC(=O)c1ccc(Oc2cc(CN)ccn2)cc1 | – | – | 1.5 µM | 0.5 µM | 30 µM | – | – | –
22 | Cl.NCc1cc(Oc2cccc(C(=O)NCCn3cnnn3)c2)nc(C(F)(F)F)c1 | 77% | 97% | 0.08 µM | 0.043 µM | 0.28 µM | 3.46 µM | 1.99 µM | –
23 | COCCNC(=O)c1cccc(Oc2cc(CN)ccn2)c1 | – | – | 0.29 µM | 0.16 µM | 2.9 µM | – | – | –
24 | NCc1ccnc(Oc2cccc(C(=O)N3CCc4ccccc4C3)c2)c1 | – | – | 0.37 µM | 0.12 µM | 7.9 µM | – | – | –
